How the values were obtained:
[1] = Half life in human liver microsomes; assay type: ADME
[2] = Half life in dog liver microsomes; assay type: ADME, Canis lupus familiaris
[3] = Half life in rat liver microsomes; assay type: ADME
[4] = Oral bioavailability in dog at 1 mg/kg; assay type: ADME, organism-based, Canis lupus familiaris; conditions: in vivo
How it was run: (§1)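 Dogs (n = 3) were dosed at 0.2 mg/kg iv and 1.0 mg/kg po for pharmacokinetic parameters.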

[5] = Dissociation constant, pKa of the compound in methanol/water by spectrophotometric titration method; assay type: physicochemical
[6] = Clearance in dog at 0.2 mg/kg, iv and 1 mg/kg, po; assay type: ADME, organism-based, Canis lupus familiaris; conditions: in vivo; how it was run: as §1
[7] = Volume of distribution at steady state in dog at 0.2 mg/kg, iv and 1 mg/kg, po; assay type: ADME, organism-based, Canis lupus familiaris; conditions: in vivo, read-out: Vdss; how it was run: as §1
[8] = Half life in dog at 0.2 mg/kg, iv and 1 mg/kg, po; assay type: ADME, organism-based, Canis lupus familiaris; conditions: in vivo; how it was run: as §1

SMILES | half-life [1] [min] | half-life [2] [min] | half-life [3] [min] | bioavailability [4] [%] | pKa [5] | clearance [6] [mL/min/kg] | Vd [7] [L/kg] | half-life [8] [min]
Cc1cc2ccc1[C@@H](C)COC(=O)Nc1ccc(S(=O)(=O)C3CC3)c(c1)CN(C)C(=O)[C@@H]2Nc1cc2ccnc(N)c2cc1F | 95 | 7 | 10 | < 1 |  | 11 | 4 | 360
Cc1cc2ccc1[C@@H](C)COC(=O)Nc1ccc(S(=O)(=O)C3CC3)c(c1)CN(C)C(=O)[C@@H]2Nc1ccc2c(N)ncc(F)c2c1 | 45 | 26 | 1.9 | 40 | 7.1 | 8 | 5 | 480
Cc1cc2ccc1[C@@H](C)COC(=O)Nc1ccc(OC(F)(F)F)c(c1)CN(C)C(=O)[C@@H]2Nc1ccc2c(N)nccc2c1 | 130 | 140 | 37 | 22 |  |  |  | 

The next lines start with the values.

half-life [1] [min] | half-life [2] [min] | half-life [3] [min] | bioavailability [4] [%] | pKa [5] | clearance [6] [mL/min/kg] | Vd [7] [L/kg] | half-life [8] [min] | SMILES
> 120 | 110 | 12 | 1 | 8.7 |  |  |  | Cc1cc2ccc1[C@@H](C)COC(=O)Nc1ccc(S(=O)(=O)C3CC3)c(c1)CN(C)C(=O)[C@@H]2Nc1ccc2c(N)nccc2c1
120 | 39 | 3.3 | 24 | 8 | 13 | 8 | 480 | Cc1cc2ccc1[C@@H](C)COC(=O)Nc1ccc(S(=O)(=O)C3CC3)c(c1)CN(C)C(=O)[C@@H]2Nc1cc(F)c2c(N)nccc2c1

Reference: ChEMBL document CHEMBL3853316 (J Med Chem, 2016)
